# Hits are enriched below; roughly 29% of the tested compounds scored in any of these assays.
# tolC growth inh = blocks growth of E. coli BW25113 tolC mutant; OD615; actives 2.2% (n = 65,000); growth inhibition, % at 10 µM (by protocol);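 active = growth inhibition at or above a cutoff equal to the mean over every tested compound plus 3 SD, cut at about 60% in these data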;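 also: growth measured after 20 h incubation at 37 °C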
#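 test system = E. coli BW25113 ΔtolC::kan bacteria | medium = LB with kanamycin 50 µg/mL | signal = OD at 615 nm | schedule = 37 °C, 20 h exposure | evaluation = % inhibition of E. coli growth | compound dosing = one dose of 10 µM final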
# CYP2C19 activ = activators of human cytochrome P450 2C19 | P33261 | AID 1025 | recombinant CYP2C19, luciferin-H EGE luminescence; stronger effect = higher value; 0 = fully inhibited enzyme, 1 = untreated enzyme | activation factor at 5 µM | 96,000 tested, under 10 active;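 active = activation factor of at least 2 at 5 µM in the primary screen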;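 also: 0 = wells with 2.5 mM tranylcypromine and 1 = vehicle-only wells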
# CYP2C9 inh = inhibitors of human CYP2C9. P11712. CYP2C9 Supersomes, luciferin-H conversion, luminescence. inhibition, % at 5 µM. actives 20% (n = 96,000). AID 777;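 active = blocking of liver enzyme CYP2C9 beyond about 50% at 5 µM, limit read from the data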
# Target sequence (P11712 whole entry, looked up): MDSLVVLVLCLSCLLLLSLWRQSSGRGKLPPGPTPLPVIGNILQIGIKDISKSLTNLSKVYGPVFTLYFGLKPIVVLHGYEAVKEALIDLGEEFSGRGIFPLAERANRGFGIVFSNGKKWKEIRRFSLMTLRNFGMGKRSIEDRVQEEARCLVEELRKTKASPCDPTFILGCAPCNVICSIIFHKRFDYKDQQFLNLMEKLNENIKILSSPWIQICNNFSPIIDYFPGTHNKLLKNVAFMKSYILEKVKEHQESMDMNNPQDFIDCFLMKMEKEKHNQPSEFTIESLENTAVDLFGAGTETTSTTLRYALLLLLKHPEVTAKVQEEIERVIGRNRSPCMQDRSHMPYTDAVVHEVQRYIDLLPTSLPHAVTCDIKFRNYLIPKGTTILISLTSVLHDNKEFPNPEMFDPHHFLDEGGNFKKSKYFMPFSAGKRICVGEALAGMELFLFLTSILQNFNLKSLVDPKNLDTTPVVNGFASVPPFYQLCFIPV
# E coli WT exp = E. coli BW25113 growth inhibition, expanded screen. growth inhibition, % at 100 µM. OD600 absorbance. actives 0.15% (n = 98,000);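 active = growth inhibition above about 50% at one test dose, limit read from the data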;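 also: growth measured after 20 h incubation at 37 °C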
# CYP2C19 inh = human CYP2C19 inhibition | AID 778 | actives 21% (n = 96,000) | CYP2C19 Supersomes, luciferin-H EGE luminescence, 30 min | inhibition, % at 5 µM | P33261;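 active = CYP2C19 inhibition above a set limit at 5 µM in the primary screen, cut at about 50% in these data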;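 also: plate controls were negative control wells for no effect and 2.5 mM tranylcypromine positive control for full effect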
# CYP2C9 activ = CYP2C9 (human) activation | P11712 | recombinant CYP2C9, luciferin-H conversion, luminescence; stronger effect = higher value; factor 1 = untreated enzyme, 0 = blocked | activation factor at 5 µM | actives 1.4% (n = 96,000);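 active = activation factor of 2 or more for CYP2C9 at a 5 µM dose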;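 also: 0 = sulfaphenazole-blocked wells and 1 = vehicle-only wells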
# Active calls of the source: *; x = no result given.
SMILES,tolC growth inh,CYP2C19 activ,CYP2C9 inh,E coli WT exp,CYP2C19 inh,CYP2C9 activ
C=CCn1c(=O)c2c(nc(Br)n2Cc2ccccc2Cl)n(C)c1=O,x,0.3,4.3,-5.0,70.9*,1
CNC(=O)CN(C)S(=O)(=O)c1ccc(OC)c(Cl)c1,-12.3,0.6,-63.3,-4.0,40.2,1.6
CCn1c(=O)cc(OCC(=O)Nc2ccc(Cl)cn2)c2ccccc21,-16.9,x,x,x,x,x
CCCCCCn1c(CN2CCCCC2C)nc2c1c(=O)n(C)c(=O)n2C (stereo unspecified),15.9,x,x,x,x,x
CCOC(=O)C1CCN(C(=O)C2CCN(S(=O)(=O)c3cccc4cccnc34)CC2)CC1,-6.4,0.9,-129.4,1.0,6.5,2.3*
O=C(CSCc1c(Cl)cccc1Cl)Nc1ccccc1C(=O)N1CCOCC1,x,0.5,92.0*,6.0,47.6,0.1
CC(C)OCCCNC(=O)c1ccncc1,-10.6,0.1,75.4*,1.0,89.3*,0.2
CCn1c(COc2ccc(=O)n(-c3ccccc3)n2)nnc1SCc1cccc(OC)c1,x,0.8,53.0*,-6.0,16.7,0.5
COc1ccc(C(=O)NCC(=O)n2nc(C)cc2C)cc1OC,2.7,1.2,-95.5,5.0,-19.9,2*
COC(=O)c1ccc(COc2ccc(C3C4=C(CCCC4=O)Nc4onc(C)c43)cc2)cc1 (stereo unspecified),40.1,0.8,67.8*,-4.0,16.6,0.3
CC(C)C(=O)Nc1cccc(NC(=O)CCN2C(=O)c3ccccc3S2(=O)=O)c1,-17.0,0.1,97.3*,-4.0,87.0*,0
Cc1ccc(N2CCN(C(=O)CNS(=O)(=O)c3ccc(Br)s3)CC2C)cc1 (stereo unspecified),24.2,0.5,38.1,-1.0,52.5*,0.6
FC(F)(F)c1cc(-c2cccs2)nc(-n2cc(Cl)cn2)n1,x,1.1,29.1,-8.0,-6.4,0.7
CCOC(=O)c1sc2ncn(CC(=O)NCC3CCCO3)c(=O)c2c1C (stereo unspecified),-6.5,0.9,20.8,2.0,12.8,0.8
COc1ccccc1CN1CCCC(C(=O)N(C)Cc2ccccc2)C1 (stereo unspecified),-9.0,1,4.9,2.0,-4.1,1
CCOC(=O)c1sc(NC(=O)CSc2n[nH]c(-c3ccccc3)n2)c(C#N)c1C,100.0*,0.8,72.1*,-11.0,19.3,0.3
CCOC(=O)Cn1c(=O)oc2cc(S(=O)(=O)N3CCN(c4ccccn4)CC3)ccc21,-5.5,0.7,24.7,6.0,25.2,0.8
Cc1ccc(/C=N/N2C(=S)SC(C)(C)C2N(O)C(=O)Nc2ccc([N+](=O)[O-])cc2)cc1 (stereo unspecified),x,0.8,30.4,-11.0,23.3,0.7
Cc1ccc(N2C(=O)CSC2c2c(F)cccc2Cl)cc1 (stereo unspecified),x,0.1,58.2*,6.0,93.1*,0.4
COc1cccc2cc(/C(C)=N/Nc3nc(-c4cc(C)ccc4C)cs3)c(=O)oc12,x,1.2,18.6,-6.0,-17.6,0.8
CCc1ccc(S(=O)(=O)NCc2cn3cccc(C)c3n2)s1,6.9,0.9,-34.3,5.0,7.2,1.3
O=C(COc1ccc(Cl)cc1)Nc1nnc(-c2ccc3c(c2)CCCC3)o1,100.0*,1,-4.2,-8.0,-4.3,1
Cc1cccnc1NC(=O)C1CCN(S(=O)(=O)c2ccc3c(c2)CCC(=O)N3)CC1,-8.1,0.9,25.7,3.0,6.3,0.7
O=C(Nc1ccc(F)cc1)c1cccc2c1C(=O)N(Cc1ccccn1)C2,8.3,0.9,33.5,0.0,13.9,0.7
Cc1cccc(OCCSc2nnc(-c3ccoc3C)n2C)c1,-12.1,0,57.5*,-1.0,97.6*,0.4
SMILES,tolC growth inh,CYP2C19 activ,CYP2C9 inh,E coli WT exp,CYP2C19 inh,CYP2C9 activ
CS(=O)(=O)N(CC(=O)NCCC1=CCCCC1)c1ccc2c(c1)OCO2,1.9,0.4,57.3*,3.0,61.9*,0.4
O=C1c2ccccc2C(Nc2ccc(S(=O)(=O)N3CCOCC3)cc2)N1Cc1ccco1 (stereo unspecified),x,0.8,59.8*,6.0,19.3,0.4
CO/N=C/NC(=O)NOCc1c(Cl)cccc1Cl,x,0.9,-4.4,4.0,10.5,1
COc1ccc(CN(Cc2cc3ccc(C)cc3[nH]c2=O)Cc2nnnn2C2CCCC2)cc1,59.3,0.1,93.0*,x,92.8*,0.1
Cc1ccc(S(=O)(=O)NCCSc2nnc(N)s2)cc1,-0.5,0,-99.4,4.0,95.5*,2*
CC(C)c1[nH]nc2c1C(C(C)C)C(C#N)=C(N)O2 (stereo unspecified),7.6,0.4,-10.7,4.0,58.7*,1.1
COc1cccc2cc(-c3nc(-c4cccs4)cs3)c(=O)oc12,7.9,0.6,83.2*,-18.0,42.7,0.2
O=C(CSc1nnc(-c2ccncc2)n1Cc1ccco1)Nc1nc(-c2ccccc2)cs1,x,0.9,38.2,-5.0,13.1,0.6
COc1ccc(-c2nnc(SCC(=O)N3CCOCC3)o2)cc1,3.1,1,0.8,2.0,4.4,1
COc1ccc(S(=O)(=O)Cc2ccc(C(=O)N3CCN(c4ccccc4F)CC3)o2)cc1,14.7,0.5,88.7*,1.0,49.2,0.1
Fc1ccc(CNc2nc3ccccc3n3cnnc23)cc1,x,0.6,3.1,0.0,35.2,1
CCOC(=O)c1c(C)[nH]c(C(=O)CN2C(=O)NC(C)(c3ccc4ccccc4c3)C2=O)c1C (stereo unspecified),x,0.7,62.3*,-12.0,33.6,0.4
CC1CCN(S(=O)(=O)c2ccc(S(=O)(=O)NCC3COCCO3)cc2)CC1 (stereo unspecified),-1.6,0.4,3.3,2.0,60.2*,1
CCc1c(C)sc(NC(=O)C2CC2c2ccccc2)c1C(N)=O (stereo unspecified),x,0.6,22.0,5.0,42.5,0.8
COc1cccc(OCc2nnc(SCC(=O)OCc3ccccc3)o2)c1,-15.3,0.2,62.5*,-7.0,76.4*,0.4
COc1ccc(N2CCN(CCCNC(=O)C3CCCN(S(=O)(=O)c4cnc[nH]4)C3)CC2)cc1 (stereo unspecified),0.6,1.2,2.5,4.0,-19.4,1
COc1ccc(OC)c(NC(=O)CSc2ccc3ccccc3c2)c1,x,0.7,-29.2,-12.0,31.6,1.3
COc1ccc(C(=O)CSc2nnc(-c3cnccn3)n2Cc2ccco2)cc1,17.2,0.6,54.4*,-9.0,40.5,0.5
Clc1ccc(CSc2nnc(-c3cccnc3)n2Cc2ccco2)c(Cl)c1,22.1,0.2,62.1*,5.0,75.4*,0.4
CCOC(=O)C(NC(=O)c1ccccc1)(Nc1cc(C)on1)C(F)(F)F (stereo unspecified),-2.1,0.4,39.4,0.0,62.2*,0.6
C=C(C)CSc1nnc(-c2ccccc2)n1N,-5.8,0.9,-4.9,4.0,5.3,1
O=C(c1cccs1)N1CCN=C1SCc1cccnc1,-18.0,0.4,25.1,-11.0,55.4*,0.7
O=C(c1ccc(C23CC4CC(CC(C4)C2)C3)o1)N1CCOCC1,43.8,1,-5.5,6.0,4.6,1.1
CCCCn1c(=O)nc2n(-c3ccccc3)c3ccccc3cc-2c1=O,x,0.9,5.0,-5.0,14.8,0.9
CCn1c(SCc2c(F)cccc2Cl)nnc1-c1ccco1,21.9,0.4,-11.9,0.0,60.7*,1.1

# Bioassay records: PubChem, several laboratories
